pEC50: −log10 of the molar value. Read-outs that look alike come from different tables or passages of the source.
Legend:
[1] = molecular target: T1, NPR-B receptor on NIH3T3 cells (Mus musculus, UniProt Q6VVW5); experiment: 3T3 cell NPR-B guanylate cyclase assay; assay type: cell-based
T1 sequence (Q6VVW5 23-1047 limits assumed): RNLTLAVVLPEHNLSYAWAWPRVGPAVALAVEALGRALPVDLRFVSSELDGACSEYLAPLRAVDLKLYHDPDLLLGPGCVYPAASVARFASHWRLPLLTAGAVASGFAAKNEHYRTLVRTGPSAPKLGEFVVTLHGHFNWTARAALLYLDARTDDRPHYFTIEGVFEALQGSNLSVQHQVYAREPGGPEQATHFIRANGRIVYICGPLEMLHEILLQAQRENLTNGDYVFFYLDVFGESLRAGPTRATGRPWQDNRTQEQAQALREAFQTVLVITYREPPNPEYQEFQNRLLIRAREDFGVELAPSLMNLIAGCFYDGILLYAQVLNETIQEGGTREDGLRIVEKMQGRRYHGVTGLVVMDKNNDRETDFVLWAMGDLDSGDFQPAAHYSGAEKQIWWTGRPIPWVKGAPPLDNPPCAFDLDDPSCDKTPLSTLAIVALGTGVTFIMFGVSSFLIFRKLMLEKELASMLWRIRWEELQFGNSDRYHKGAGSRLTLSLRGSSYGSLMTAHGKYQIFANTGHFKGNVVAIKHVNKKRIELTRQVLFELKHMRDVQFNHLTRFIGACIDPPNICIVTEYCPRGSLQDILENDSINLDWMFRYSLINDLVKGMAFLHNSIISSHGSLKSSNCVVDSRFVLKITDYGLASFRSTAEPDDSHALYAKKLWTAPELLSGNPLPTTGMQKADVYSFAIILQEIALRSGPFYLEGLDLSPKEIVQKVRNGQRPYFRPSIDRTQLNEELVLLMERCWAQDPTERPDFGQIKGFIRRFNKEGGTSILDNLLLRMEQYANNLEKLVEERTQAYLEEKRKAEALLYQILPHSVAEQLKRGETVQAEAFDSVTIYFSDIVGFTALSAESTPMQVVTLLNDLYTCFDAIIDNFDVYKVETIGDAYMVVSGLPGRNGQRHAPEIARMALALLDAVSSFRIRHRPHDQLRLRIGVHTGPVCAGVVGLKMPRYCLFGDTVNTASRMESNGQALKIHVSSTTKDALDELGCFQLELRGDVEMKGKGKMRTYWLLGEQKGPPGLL

[2] = In vitro degradation at pH 7.4, 37 °C, HPLC analysis; assay type: physicochemical
[3] = test system: 3-wk-old FVB/nJ male mice; experiment: Growth; assay type: in vivo, mouse; settings: QD 70 nmol/kg SC, 5 wk, n = 6
Procedure, shortened: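 Wild-type male FVB/nJ mice, 3 wk old, groups of 6, were given SC injections once daily of 70 nmol/kg peptide or vehicle for 5 wk. Total body length was nasoanal plus tail length, measured in anesthetized mice positioned with head extended, nose on a horizontal guideline and tail straight. Length change over the period was compared with the vehicle group.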

[4] = Body weight of treated mice; assay type: in vivo, mouse; settings: 3-wk-old FVB/nJ male mice, various regimens
Procedure, shortened: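 Wild-type male FVB/nJ mice, 3 wk old, about 15 g. Groups received one of: vehicle, daily SC 70 nmol/kg peptide, or microsphere-conjugated peptide. Conjugate dosing was weekly, biweekly or a single dose, either as constant nmol per mouse or as µmol/kg by body weight. Body weights of treated and untreated animals were followed over the study.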

[5] = molecular target: T1, NPR-B receptor on NIH3T3 cells; settings: read-out: EC50, reported; literature values; cited from earlier work
[6] = literature value; cited from earlier work
[7] = monkeys, 12 nmol/kg; cited from earlier work
[8] = mice, QD 70-nmol/kg dose; cited from earlier work
mice = settings: 70 nmol/kg; cited from earlier work
monkeys = settings: 12 nmol/kg; cited from earlier work
children with ACH = settings: once daily 15 μg/kg SC; cited from earlier work

CC[C@H](C)[C@@H]1NC(=O)[C@H](CCCNC(=N)N)NC(=O)[C@H](CC(=O)O)NC(=O)[C@H](CC(C)C)NC(=O)[C@H](CCCCN)NC(=O)[C@H](CC(C)C)NC(=O)CNC(=O)[C@H](Cc2ccccc2)NC(=O)[C@@H](NC(=O)CNC(=O)[C@H](CCCCN)NC(=O)[C@H](CO)NC(=O)[C@H](CC(C)C)NC(=O)CNC(=O)[C@H](CCCCN)NC(=O)[C@H](CCCCN)NC(=O)[C@H](CC(N)=O)NC(=O)[C@H](C)NC(=O)CNC(=O)[C@H](CCCCN)NC(=O)[C@H](Cc2ccc(O)cc2)NC(=O)[C@H](CCCCN)NC(=O)[C@H](CCCNC(=N)N)NC(=O)[C@H](C)NC(=O)[C@H](CC(N)=O)NC(=O)[C@@H]2CCCN2C(=O)[C@H](Cc2c[nH]cn2)NC(=O)[C@H](CCC(=O)O)NC(=O)[C@H](CCC(N)=O)NC(=O)CNC(=O)[C@@H]2CCCN2)CSSC[C@@H](C(=O)O)NC(=O)CNC(=O)[C@H](CC(C)C)NC(=O)CNC(=O)[C@H](CO)NC(=O)[C@H](CCSC)NC(=O)[C@H](CO)NC(=O)CNC1=O [vosoritide]
pEC50 [1]: 7.96 | degradation t1/2 ([2]; 100 µM, 10 mM sodium phosphate, 0.13 M NaCl, pH 7.4, 37 °C, HPLC): ~170 h | t1/2 for degradation ([2]; physiological pH and temperature): ≤ 1 wk | growth (TBL) exceeding that of the vehicle control group at study end [3]: 100% | body weights of treated versus untreated mice [4]: no difference | pEC50 [5]: 8.31 | Cmax [6]: ~5 nM | Cmax [7]: ~10 nM | Cmax [8]: 200 nM | blood pressure and heart rate (mice): acute decreases in blood pressure and increases in heart rate within acceptable limits | systemic BP or HR (monkeys): no changes in systemic BP or HR | annualized growth velocity (children with ACH): sustained increase in the annualized growth velocity | side effect profile (children with ACH): mild side effect profile
